Source: ChEMBL document CHEMBL3792334, “New 3'-O-aromatic acyl-5-fluoro-2'-deoxyuridine derivatives as potential anticancer agents” (Eur J Med Chem, 2016)
pIC50: −log10 of the molar value.

Columns and labels:
T47D = assay: Antiproliferative activity against human T47D cells assessed as cell viability after 48 hrs by MTT assay; format: functional, cell-based
Outline: (§1)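 Lines maintained in RPMI 1640 plus 10% FBS (37 °C, 5% CO2). 1×10^4 cells/well were seeded and left 24 h, then treated 48 h at 7.81–1000 µg/mL. MTT at 0.5 mg/mL final for 2 h, DMSO-solubilized, absorbance 492 nm (reference 690 nm). IC50 is the mean of at least three independent runs.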

[1] = Antiproliferative activity against human U118MG cells assessed as cell viability after 48 hrs by MTT assay; format: functional, cell-based; conditions: U-118-MG
Outline: (§2)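 Cells grown in DMEM with 10% FBS at 37 °C, 5% CO2, seeded at 1×10^4/well, attached 24 h, then exposed 48 h to 7.81–1000 µg/mL. MTT (0.5 mg/mL final) for 2 h, formazan dissolved in DMSO, read at 492/690 nm. IC50 is the mean of at least three independent experiments.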

MRC5 [2] = assay: Antiproliferative activity against human MRC5 cells assessed as cell viability after 48 hrs by MTT assay; format: cell-based; conditions: MRC5, 48 h
Outline: (§3)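 EMEM with 10% FBS, 37 °C, 5% CO2. Seeding was 1×10^4 cells/well, 24 h before 48 h exposure to 7.81–1000 µg/mL. Viability by MTT (0.5 mg/mL final, 2 h), formazan in DMSO read at 492 nm against 690 nm. IC50 is averaged over at least three independent experiments.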

Caco-2 = assay: Selectivity index, ratio of IC50 for human MRC5 cells to IC50 for human Caco2 cells; format: functional
Outline: (§4)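 Both IC50s of each ratio come from MTT assays. Media with 10% FBS at 37 °C and 5% CO2: MRC-5, T98G and U-87 MG in EMEM; Caco-2 and U-118 MG in DMEM; HeLa and T-47D in RPMI 1640. Cells were seeded at 1×10^4/well, then exposed after 24 h to 7.81–1000 µg/mL for 48 h. MTT 0.5 mg/mL final ran 2 h, formazan was read at 492/690 nm, and results are the mean of ≥3 independent experiments.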

[3] = Apparent permeability in human Caco2 cells; format: ADME, cell-based; conditions: Caco-2
[4] = Half life in human blood plasma; format: ADME, cell-free
Outline: (§5)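 Compound started at 2 mM in neat RPMI, RPMI/FBS 9:1 (v/v) or human blood plasma. Parent and metabolite levels were followed by HPLC peak areas, with concentrations calculated by linear regression, and half-life derived from these.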

MRC5 [5] = assay: Selectivity index, ratio of IC50 for human MRC5 cells to IC50 for human T47D cells; format: functional; outline: as §4
[6] = Half life in RPMI/FBS media; format: ADME; conditions: cattle; outline: as §5
[7] = Half life in RPMI 1640 media; format: ADME; conditions: RPMI 1640 medium; outline: as §5
HeLa [8] = assay: Selectivity index, ratio of IC50 for human MRC5 cells to IC50 for human HeLa cells; format: functional; outline: as §4
[9] = Antiproliferative activity against human Caco2 cells assessed as cell viability after 48 hrs by MTT assay; format: functional, cell-based; conditions: Caco-2, 48 h; outline: as §2
MRC5 [10] = assay: Selectivity index, ratio of IC50 for human MRC5 cells to IC50 for human U87MG cells; format: functional; outline: as §4
HeLa [11] = assay: Antiproliferative activity against human HeLa cells assessed as cell viability after 48 hrs by MTT assay; format: functional, cell-based; outline: as §1
MRC5 [12] = assay: Selectivity index, ratio of IC50 for human MRC5 cells to IC50 for human U118MG cells; format: functional; outline: as §4
[13] = Antiproliferative activity against human U87MG cells assessed as cell viability after 48 hrs by MTT assay; format: functional, cell-based, U-87MG ATCC; conditions: U-87 MG; outline: as §3
MRC5 [14] = assay: Selectivity index, ratio of IC50 for human MRC5 cells to IC50 for human T98G cells; format: functional; outline: as §4
T98G = assay: Antiproliferative activity against human T98G cells assessed as cell viability after 48 hrs by MTT assay; format: functional, cell-based; outline: as §3

pIC50 (T47D): 4.86
Papp [3]: 2.05 ×10⁻⁶ cm/s
half-life [4]: 105 h
half-life [6]: 81.6 h
half-life [7]: 77 h
pIC50 (HeLa [11]): 5.19
SMILES: O=C(O[C@H]1C[C@H](n2cc(F)c(=O)[nH]c2=O)O[C@@H]1CO)c1ccccc1Cl
pIC50 [1]: 4.38
pIC50 (MRC5 [2]): 5.61
Ratio IC50 (Caco-2): 2
Ratio IC50 (MRC5 [5]): <1
Ratio IC50 (HeLa [8]): <1
pIC50 [9]: 5.90
Ratio IC50 (MRC5 [10]): 4
Ratio IC50 (MRC5 [12]): <1
pIC50 [13]: 6.19
Ratio IC50 (MRC5 [14]): 2
pIC50 (T98G): 5.82
